Activity calls are given as the source filed them. No cut-off for these calls is given here.
What was measured:
Yellow fever virus [1] = experiment: Antiviral activity against YFV infected in african green monkey Vero cells assessed as reduction in cytopathic effect after 6 days; format: functional, organism-based; conditions: 144 h
Method in brief: (§1)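 Jimenez hamster-adapted YFV at 10 CCID50/well on Vero or CV-1 monolayers; seven drug concentrations added 5–10 min before virus; 37°C for 6 days. CPE scored microscopically, then neutral red uptake (0.34% dye, 2 h, eluted and quantified). EC50 derived; CC50 from uninfected drug-treated cells; SI = CC50/EC50.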

Yellow fever virus [2] = experiment: Antiviral activity against YFV infected in african green monkey CV1 cells assessed as reduction in cytopathic effect after 6 days; format: functional, organism-based; conditions: CV-1, 144 h; method in brief: as §1
[3] = Selectivity index, ratio of CC50 for african green monkey Vero cells to EC50 for YFV infected in Vero cells; format: functional; method in brief: as §1
[4] = Selectivity index, ratio of CC50 for african green monkey CV1 cells to EC50 for YFV infected in CV1 cells; format: functional, CV-1; method in brief: as §1
Yellow fever virus [5] = experiment: Antiviral activity against YFV Jimenez infected in Syrian golden hamster assessed as mean day to death after 21 days post-infection at 10 mg/kg, ip bid for 7 days; format: functional; conditions: route intraperitoneal
Syrian golden hamster [6] = experiment: Toxicity in YFV infected Syrian golden hamster assessed as survival of animals at 100 mg/kg/day, ip bid for 7 days; format: organism-based, Mesocricetus auratus; design: route intraperitoneal; conditions: in vivo, 168 h
Method in brief: (§2)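 Female Syrian golden hamsters (~100 g), toxicity-control groups of three, sham-infected. Drug suspended in saline or 0.4% carboxymethyl cellulose, given i.p. b.i.d. 12 h apart from −4 h through 7 days. Mortality checked daily; weight taken at 0, 3 and 6 dpi, with change taken as 3-to-6 dpi difference.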

Syrian golden hamster [7] = experiment: Toxicity in YFV infected Syrian golden hamster assessed as survival of animals at 32 mg/kg/day, ip bid for 7 days; format: organism-based, Mesocricetus auratus; design: route intraperitoneal; conditions: in vivo, 168 h; method in brief: as §2
Syrian golden hamster [8] = experiment: Toxicity in YFV infected Syrian golden hamster assessed as assessed as weight change at 32 mg/kg/day, ip bid for 7 days; format: organism-based, Mesocricetus auratus; design: route intraperitoneal; conditions: in vivo, 168 h; method in brief: as §2
Syrian golden hamster [9] = experiment: Toxicity in YFV infected Syrian golden hamster assessed as assessed as weight change at 100 mg/kg/day, ip bid for 7 days; format: organism-based, Mesocricetus auratus; design: route intraperitoneal; conditions: in vivo, 168 h; method in brief: as §2
Yellow fever virus [10] = experiment: Antiviral activity against YFV Jimenez infected in Syrian golden hamster assessed as mean day to death after 21 days post-infection at 32 mg/kg, ip bid for 7 days; format: functional; conditions: route intraperitoneal
Yellow fever virus [11] = experiment: Antiviral activity against YFV Jimenez infected in Syrian golden hamster assessed as mean day to death after 21 days post-infection at 100 mg/kg, ip bid for 7 days; format: functional; conditions: route intraperitoneal
Yellow fever virus [12] = experiment: Antiviral activity against YFV Jimenez infected in Syrian golden hamster assessed as survival of animal at 100 mg/kg, bid ip for 7 days; format: functional, organism-based; design: dose 100 mg/kg
Yellow fever virus [13] = experiment: Antiviral activity against YFV Jimenez infected in Syrian golden hamster assessed as survival of animal at 32 mg/kg, ip bid for 7 days; format: functional, organism-based; design: dose 32 mg/kg
Yellow fever virus [14] = experiment: Antiviral activity against YFV Jimenez infected in Syrian golden hamster assessed as survival of animal at 10 mg/kg, ip bid for 7 days; format: functional; conditions: route intraperitoneal
Yellow fever virus [15] = experiment: Antiviral activity against YFV Jimenez infected in Syrian golden hamster assessed as survival of animal at 100 mg/kg, po for 7 days; format: functional, organism-based; design: dose 100 mg/kg
Yellow fever virus [16] = experiment: Antiviral activity against YFV Jimenez infected in Syrian golden hamster assessed as survival of animal at 32 mg/kg, po for 7 days; format: functional, organism-based; design: dose 32 mg/kg
Yellow fever virus [17] = experiment: Antiviral activity against YFV Jimenez infected in Syrian golden hamster assessed as mean day to death after 21 days post-infection at 100 mg/kg, po bid for 7 days; format: functional
Yellow fever virus [18] = experiment: Antiviral activity against YFV Jimenez infected in Syrian golden hamster assessed as mean day to death after 21 days post-infection at 32 mg/kg, po bid for 7 days; format: functional
Yellow fever virus [19] = experiment: Antiviral activity against YFV Jimenez infected in Syrian golden hamster assessed as serum alanine aminotransferase at 100 mg/kg, ip bid for 7 days; format: functional; conditions: route intraperitoneal
Method in brief: (§3)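 YFV (Jimenez)-infected female hamsters were treated b.i.d. i.p. or p.o. Serum was drawn by ocular sinus at 6 dpi. ALT was read with a colorimetric kit adapted to microplates: substrate plus serum for 30 min at 37°C, then colour reagent and developer, absorbance at 505 nm. Values are IU/liter against saline controls.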

Yellow fever virus [20] = experiment: Antiviral activity against YFV Jimenez infected in Syrian golden hamster assessed as serum alanine aminotransferase at 32 mg/kg, ip bid for 7 days; format: functional; conditions: route intraperitoneal; method in brief: as §3
Yellow fever virus [21] = experiment: Antiviral activity against YFV Jimenez infected in Syrian golden hamster assessed as serum alanine aminotransferase at 10 mg/kg, ip bid for 7 days; format: functional; conditions: route intraperitoneal; method in brief: as §3
Yellow fever virus [22] = experiment: Antiviral activity against YFV Jimenez infected in Syrian golden hamster assessed as serum alanine aminotransferase at 100 mg/kg, po bid for 7 days; format: functional; method in brief: as §3
Yellow fever virus [23] = experiment: Antiviral activity against YFV Jimenez infected in Syrian golden hamster assessed as serum alanine aminotransferase at 32 mg/kg, po bid for 7 days; format: functional; method in brief: as §3
Yellow fever virus [24] = experiment: Antiviral activity against YFV Jimenez infected in Syrian golden hamster liver assessed as alanine aminotransferase at 100 mg/kg/day, ip bid for 8 days administered after 1 day post-infection; format: functional; conditions: route intraperitoneal; method in brief: as §3
Yellow fever virus [25] = experiment: Antiviral activity against YFV Jimenez infected in Syrian golden hamster liver assessed as weight change at 100 mg/kg/day, ip bid for 8 days administered after 4 day post-infection; format: functional; conditions: route intraperitoneal
Yellow fever virus [26] = experiment: Antiviral activity against YFV Jimenez infected in Syrian golden hamster liver assessed as weight change at 100 mg/kg/day, ip bid for 8 days administered after 5 day post-infection; format: functional; conditions: route intraperitoneal

With NC(=O)c1nccn([C@@H]2O[C@H](CO)[C@@H](O)[C@H]2O)c1=O the EC50 (Yellow fever virus [1]) was > 100 µg/mL, the EC50 (Yellow fever virus [2]) was > 100 µg/mL and the “Ratio CC50/EC50” value [3] was 1. The “Ratio CC50/EC50” value [4] was 1, the Activity (Yellow fever virus [5]) was 8 days and the Activity (Syrian golden hamster [6]) was “Non-toxic”. The Activity (Syrian golden hamster [7]) was “Non-toxic”, the Activity (Syrian golden hamster [8]) was 8.3 g and the Activity (Syrian golden hamster [9]) was 5.3 g. The Activity (Yellow fever virus [10]) was >21 days, the Activity (Yellow fever virus [11]) was >21 days and the Activity (Yellow fever virus [12]) was “Active”. The Activity (Yellow fever virus [13]) was “Active”, the Activity (Yellow fever virus [14]) was 80% and the Activity (Yellow fever virus [15]) was “Active”. For the same compound, the Activity (Yellow fever virus [16]) was “Active”, the Activity (Yellow fever virus [17]) was >21 days and the Activity (Yellow fever virus [18]) was >21 days. It also gave an Activity (Yellow fever virus [19]) of 56 IU/L, an Activity (Yellow fever virus [20]) of 65 IU/L and an Activity (Yellow fever virus [21]) of 174 IU/L. It also gave an Activity (Yellow fever virus [22]) of 56 IU/L, an Activity (Yellow fever virus [23]) of 61 IU/L and an Activity (Yellow fever virus [24]) of 56 IU/L. It also gave an Activity (Yellow fever virus [25]) of -4.7 g and an Activity (Yellow fever virus [26]) of -6.9 g.
